Reference: article PMC5615838 (Toxicology Reports, 2016)

What was measured:
[1] = in vitro metabolism in human liver microsomes; format: in vitro ADME; conditions: 50 μM, 120 min
[2] = toxicokinetics in 90-day toxicity study; format: in vivo, rat; conditions: for AUC(0-t) / Cmax: rat, plasma, po; for AUC(0-t): AUC0-24h
How it was run: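 In the 90-day dietary study (10, 30, 100 mg/kg bw/day), plasma taken at 6 time points over 24 h on Day 7, Week 6 and Week 13, assayed by validated LC-MS/MS. […] Accumulation ratio = AUC0-24h at Week 6 or 13 / Day 7.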

[3] = JECFA SPET dietary exposure estimate; parameters: species or system human; conditions: 28- and 90-day toxicology studies
[4] = system: S. typhimurium strains TA98, TA100, TA1535, TA1537 and E. coli strain WP2 uvrA; assay: bacterial reverse mutation test; format: cell-based, Salmonella typhimurium, Escherichia coli; conditions: 50–5000 μg/plate, plate incorporation and pre-incubation, ±S9
[5] = 90-day subchronic toxicity study, diet; format: in vivo, rat
How it was run: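 Sprague-Dawley Crl:CD(SD) rats, 20/sex/group, received test compound continuously in the diet at 0, 10, 30 or 100 mg/kg bw/day for 90 consecutive days. Body-weight gain and food consumption were monitored. Clinical signs were recorded throughout treatment.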

CYP3A4 = CYP3A4 (Homo sapiens, UniProt P08684); assay: CYP inhibition, LC–MS/MS assay in human liver microsomes; format: in vitro ADME; conditions: pooled human liver microsomes, probe midazolam
CYP3A4, sequence (P08684 whole entry): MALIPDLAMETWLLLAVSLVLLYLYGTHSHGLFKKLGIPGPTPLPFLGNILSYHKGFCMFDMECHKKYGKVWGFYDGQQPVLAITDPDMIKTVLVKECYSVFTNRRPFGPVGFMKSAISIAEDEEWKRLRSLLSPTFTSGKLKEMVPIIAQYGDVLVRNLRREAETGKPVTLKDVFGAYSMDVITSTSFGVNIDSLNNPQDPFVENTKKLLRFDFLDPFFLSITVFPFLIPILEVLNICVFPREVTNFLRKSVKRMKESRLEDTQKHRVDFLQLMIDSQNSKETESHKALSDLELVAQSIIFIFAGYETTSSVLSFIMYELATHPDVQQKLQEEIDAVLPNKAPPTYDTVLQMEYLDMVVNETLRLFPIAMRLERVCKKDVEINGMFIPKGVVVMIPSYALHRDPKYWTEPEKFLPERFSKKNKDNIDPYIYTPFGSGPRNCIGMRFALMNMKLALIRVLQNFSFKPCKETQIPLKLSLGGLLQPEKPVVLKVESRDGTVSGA
How it was run: (§1)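 Follow-up CYP panel in pooled human liver microsomes with CYP-specific probe substrates; CYP-specific metabolites quantified by LC-MS/MS. Test compound at 10 μM. Percent inhibition reported.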

[6] = system: GPCRs, ion channels, nuclear receptors, transporters; assay: lead profiling receptor screen; format: binding; conditions: 10 μM
[7] = in vitro metabolism in rat liver microsomes; format: in vitro ADME; conditions: 50 μM, 120 min
CYP2D6 = CYP2D6 (Homo sapiens, UniProt P10635); assay: CYP inhibition, LC–MS/MS assay in human liver microsomes; format: in vitro ADME; conditions: pooled human liver microsomes, probe bufuralol
CYP2D6, sequence (P10635 whole entry): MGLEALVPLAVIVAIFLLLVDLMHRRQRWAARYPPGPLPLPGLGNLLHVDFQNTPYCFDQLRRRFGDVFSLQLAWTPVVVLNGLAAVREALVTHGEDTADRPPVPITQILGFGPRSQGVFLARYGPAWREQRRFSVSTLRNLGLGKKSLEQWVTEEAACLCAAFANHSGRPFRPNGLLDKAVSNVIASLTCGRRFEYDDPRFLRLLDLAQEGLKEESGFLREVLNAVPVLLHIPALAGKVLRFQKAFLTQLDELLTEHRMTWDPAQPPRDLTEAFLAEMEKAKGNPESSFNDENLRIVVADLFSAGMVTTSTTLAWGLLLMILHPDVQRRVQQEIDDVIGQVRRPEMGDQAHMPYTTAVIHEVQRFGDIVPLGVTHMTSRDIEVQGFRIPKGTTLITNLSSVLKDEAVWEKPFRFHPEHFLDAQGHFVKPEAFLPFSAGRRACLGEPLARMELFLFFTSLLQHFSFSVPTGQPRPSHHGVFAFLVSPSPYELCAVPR
How it was run: as §1

[8] = 28-day dose-range finding toxicity study, diet; format: in vivo, rat; conditions: 28 days
How it was run: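 Crl:CD(SD) rats, 5/sex/group, fed test compound in the diet at 10, 30 or 100 mg/kg bw/day for 28 days, with a vehicle-diet control group of 5/sex. Assessed survival, clinical signs, body weight, food consumption, hematology, clinical chemistry, organ weights and gross pathology. Livers examined microscopically in the 0 and 100 mg/kg bw/day groups.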

[9] = female, Sprague-Dawley [Crl:CD(SD)], 10 mg/kg, Day 7, 10 mg/kg bw, F
[10] = female, Sprague-Dawley [Crl:CD(SD)], 10 mg/kg, Week 13, 10 mg/kg bw, F
[11] = female, Sprague-Dawley [Crl:CD(SD)], 30 mg/kg, Day 7, 30 mg/kg bw, F
[12] = female, Sprague-Dawley [Crl:CD(SD)], 30 mg/kg, Week 13, 30 mg/kg bw, F
[13] = female, Sprague-Dawley [Crl:CD(SD)], 100 mg/kg, Day 7, 100 mg/kg bw, F
[14] = female, Sprague-Dawley [Crl:CD(SD)], 100 mg/kg, Week 13, 100 mg/kg bw, F
[15] = female, Sprague-Dawley, 10 mg/kg, Week 6, 10 mg/kg bw, F
[16] = female, Sprague-Dawley, 30 mg/kg, Week 6, 30 mg/kg bw, F
[17] = female, Sprague-Dawley, 100 mg/kg, Week 6, 100 mg/kg bw, F
[18] = male, Sprague-Dawley [Crl:CD(SD)], 10 mg/kg, Day 7, 10 mg/kg bw, M
[19] = male, Sprague-Dawley [Crl:CD(SD)], 10 mg/kg, Week 13, 10 mg/kg bw, M
[20] = male, Sprague-Dawley [Crl:CD(SD)], 30 mg/kg, Day 7, 30 mg/kg bw, M
[21] = male, Sprague-Dawley [Crl:CD(SD)], 30 mg/kg, Week 13, 30 mg/kg bw, M
[22] = male, Sprague-Dawley [Crl:CD(SD)], 100 mg/kg, Day 7, 100 mg/kg bw, M
[23] = male, Sprague-Dawley [Crl:CD(SD)], 100 mg/kg, Week 13, 100 mg/kg bw, M
[24] = male, Sprague-Dawley, 10 mg/kg, Week 6, 10 mg/kg bw, M
[25] = male, Sprague-Dawley, 30 mg/kg, Week 6, 30 mg/kg bw, M
[26] = male, Sprague-Dawley, 100 mg/kg, Week 6, 100 mg/kg bw, M

Cc1noc(C)c1Cn1cc(N2C(=O)CN(Cc3cccc(O)c3)C2=O)cn1 [S6821, 3-(1-((3,5-dimethylisoxazol-4-yl)methyl)-1H-pyrazol-4-yl)-1-(3-hydroxybenzyl)imidazolidine-2,4-dione]
parent S6821 remaining, peak area % of time 0 [1]: 75%
Cmax and AUC0-24h higher than predicted from a linear relationship ([2]; 100 mg/kg bw/day, females): ~1.3 fold
Cmax and AUC0-24h lower than predicted from a linear relationship ([2]; 100 mg/kg bw/day, males): ~32%
AUC0-24h/dose ([2]; Day 7, 10 mg/kg bw, F): 12.2 ng·h/mL/mg/kg
AUC0-24h Ratio ([2]; Day 7, 10 mg/kg bw, F): 1
Cmax Ratio ([2]; Day 7, 10 mg/kg bw, F): 1
AUC0-24h/dose ([2]; Day 7, 10 mg/kg bw, M): 11.8 ng·h/mL/mg/kg
AUC0-24h Ratio ([2]; Day 7, 10 mg/kg bw, M): 1
Cmax Ratio ([2]; Day 7, 10 mg/kg bw, M): 1
AUC0-24h/dose ([2]; Day 7, 30 mg/kg bw, F): 14.5 ng·h/mL/mg/kg
AUC0-24h Ratio ([2]; Day 7, 30 mg/kg bw, F): 3.5
Cmax Ratio ([2]; Day 7, 30 mg/kg bw, F): 3.8
AUC0-24h/dose ([2]; Day 7, 30 mg/kg bw, M): 9.83 ng·h/mL/mg/kg
AUC0-24h Ratio ([2]; Day 7, 30 mg/kg bw, M): 2.5
Cmax Ratio ([2]; Day 7, 30 mg/kg bw, M): 2.8
AUC0-24h/dose ([2]; Day 7, 100 mg/kg bw, F): 15.0 ng·h/mL/mg/kg
AUC0-24h Ratio ([2]; Day 7, 100 mg/kg bw, F): 12.3
Cmax Ratio ([2]; Day 7, 100 mg/kg bw, F): 13.7
AUC0-24h/dose ([2]; Day 7, 100 mg/kg bw, M): 8.44 ng·h/mL/mg/kg
AUC0-24h Ratio ([2]; Day 7, 100 mg/kg bw, M): 7.2
Cmax Ratio ([2]; Day 7, 100 mg/kg bw, M): 6.8
ACUM Ratio ([2]; Week 6, 10 mg/kg bw, F): 0.93
AUC0-24h/dose ([2]; Week 6, 10 mg/kg bw, F): 11.3 ng·h/mL/mg/kg
AUC0-24h Ratio ([2]; Week 6, 10 mg/kg bw, F): 1
Cmax Ratio ([2]; Week 6, 10 mg/kg bw, F): 1
ACUM Ratio ([2]; Week 6, 10 mg/kg bw, M): 1.07
AUC0-24h/dose ([2]; Week 6, 10 mg/kg bw, M): 12.6 ng·h/mL/mg/kg
AUC0-24h Ratio ([2]; Week 6, 10 mg/kg bw, M): 1
Cmax Ratio ([2]; Week 6, 10 mg/kg bw, M): 1
ACUM Ratio ([2]; Week 6, 30 mg/kg bw, F): 0.76
AUC0-24h/dose ([2]; Week 6, 30 mg/kg bw, F): 11.0 ng·h/mL/mg/kg
AUC0-24h Ratio ([2]; Week 6, 30 mg/kg bw, F): 2.9
Cmax Ratio ([2]; Week 6, 30 mg/kg bw, F): 2.8
ACUM Ratio ([2]; Week 6, 30 mg/kg bw, M): 0.99
AUC0-24h/dose ([2]; Week 6, 30 mg/kg bw, M): 9.77 ng·h/mL/mg/kg
AUC0-24h Ratio ([2]; Week 6, 30 mg/kg bw, M): 2.3
Cmax Ratio ([2]; Week 6, 30 mg/kg bw, M): 2.3
ACUM Ratio ([2]; Week 6, 100 mg/kg bw, F): 0.87
AUC0-24h/dose ([2]; Week 6, 100 mg/kg bw, F): 13.0 ng·h/mL/mg/kg
AUC0-24h Ratio ([2]; Week 6, 100 mg/kg bw, F): 11.5
Cmax Ratio ([2]; Week 6, 100 mg/kg bw, F): 15.1
ACUM Ratio ([2]; Week 6, 100 mg/kg bw, M): 0.90
AUC0-24h/dose ([2]; Week 6, 100 mg/kg bw, M): 7.58 ng·h/mL/mg/kg
AUC0-24h Ratio ([2]; Week 6, 100 mg/kg bw, M): 6.0
Cmax Ratio ([2]; Week 6, 100 mg/kg bw, M): 4.1
ACUM Ratio ([2]; Week 13, 10 mg/kg bw, F): 1.02
AUC0-24h/dose ([2]; Week 13, 10 mg/kg bw, F): 12.5 ng·h/mL/mg/kg
AUC0-24h Ratio ([2]; Week 13, 10 mg/kg bw, F): 1
Cmax Ratio ([2]; Week 13, 10 mg/kg bw, F): 1
ACUM Ratio ([2]; Week 13, 10 mg/kg bw, M): 1.04
AUC0-24h/dose ([2]; Week 13, 10 mg/kg bw, M): 12.3 ng·h/mL/mg/kg
AUC0-24h Ratio ([2]; Week 13, 10 mg/kg bw, M): 1
Cmax Ratio ([2]; Week 13, 10 mg/kg bw, M): 1
ACUM Ratio ([2]; Week 13, 30 mg/kg bw, F): 0.79
AUC0-24h/dose ([2]; Week 13, 30 mg/kg bw, F): 11.5 ng·h/mL/mg/kg
AUC0-24h Ratio ([2]; Week 13, 30 mg/kg bw, F): 2.8
Cmax Ratio ([2]; Week 13, 30 mg/kg bw, F): 2.4
ACUM Ratio ([2]; Week 13, 30 mg/kg bw, M): 1.03
AUC0-24h/dose ([2]; Week 13, 30 mg/kg bw, M): 10.2 ng·h/mL/mg/kg
AUC0-24h Ratio ([2]; Week 13, 30 mg/kg bw, M): 2.5
Cmax Ratio ([2]; Week 13, 30 mg/kg bw, M): 3.1
ACUM Ratio ([2]; Week 13, 100 mg/kg bw, F): 1.11
AUC0-24h/dose ([2]; Week 13, 100 mg/kg bw, F): 16.7 ng·h/mL/mg/kg
AUC0-24h Ratio ([2]; Week 13, 100 mg/kg bw, F): 13.4
Cmax Ratio ([2]; Week 13, 100 mg/kg bw, F): 12.9
ACUM Ratio ([2]; Week 13, 100 mg/kg bw, M): 1.10
AUC0-24h/dose ([2]; Week 13, 100 mg/kg bw, M): 9.25 ng·h/mL/mg/kg
AUC0-24h Ratio ([2]; Week 13, 100 mg/kg bw, M): 7.5
Cmax Ratio ([2]; Week 13, 100 mg/kg bw, M): 9.1
AUC(0-t) [2, 9]: 122 ng·h/mL
AUC(0-t) [2, 10]: 125 ng·h/mL
Cmax [2, 9]: 7.22 ng/mL
Cmax [2, 10]: 8.32 ng/mL
AUC(0-t) [2, 11]: 436 ng·h/mL
AUC(0-t) [2, 12]: 344 ng·h/mL
Cmax [2, 11]: 27.7 ng/mL
Cmax [2, 12]: 19.8 ng/mL
AUC(0-t) [2, 13]: 1500 ng·h/mL
AUC(0-t) [2, 14]: 1670 ng·h/mL
Cmax [2, 13]: 99 ng/mL
Cmax [2, 14]: 107 ng/mL
AUC(0-t) [2, 15]: 113 ng·h/mL
Cmax [2, 15]: 6.34 ng/mL
AUC(0-t) [2, 16]: 331 ng·h/mL
Cmax [2, 16]: 17.5 ng/mL
AUC(0-t) [2, 17]: 1300 ng·h/mL
Cmax [2, 17]: 95.6 ng/mL
AUC(0-t) [2, 18]: 118 ng·h/mL
AUC(0-t) [2, 19]: 123 ng·h/mL
Cmax [2, 18]: 6.05 ng/mL
Cmax [2, 19]: 5.99 ng/mL
AUC(0-t) [2, 20]: 295 ng·h/mL
AUC(0-t) [2, 21]: 305 ng·h/mL
Cmax [2, 20]: 16.7 ng/mL
Cmax [2, 21]: 18.3 ng/mL
AUC(0-t) [2, 22]: 844 ng·h/mL
AUC(0-t) [2, 23]: 925 ng·h/mL
Cmax [2, 22]: 41.4 ng/mL
Cmax [2, 23]: 54.7 ng/mL
AUC(0-t) [2, 24]: 126 ng·h/mL
Cmax [2, 24]: 10.7 ng/mL
AUC(0-t) [2, 25]: 293 ng·h/mL
Cmax [2, 25]: 24.6 ng/mL
AUC(0-t) [2, 26]: 758 ng·h/mL
Cmax [2, 26]: 43.7 ng/mL
NOAEL of 100 mg/kg bw/day as multiple of estimated dietary exposure [3]: 1500 times
Reverse mutation (in vitro), Result [4]: Negative
NOAEL ([5]; 10, 30, 100 mg/kg bw/day food ad-mix, 90 days, both sexes): 100 mg/kg bw/day
NOEL ([5]; 90 days, females): 100 mg/kg bw/day
NOEL ([5]; 90 days, males): 30 mg/kg bw/day
Motor activity scores ([5]; males, 100 mg/kg bw/day, week 12, second half of 1-hour recording): slightly higher than those of controls
Findings ([5]; up to 100 mg/kg bw/day, 90 days): No test-article related findings
inhibition at 10 µM (CYP3A4): 4%
significant responses (≥50% inhibition or stimulation) [6]: No significant responses
parent S6821 remaining, peak area % of time 0 [7]: 56%
inhibition at 10 µM (CYP2D6): -2%
MTD ([8]; 10, 30, 100 mg/kg bw/day food ad-mix, male & female): > 100 mg/kg bw/day
Findings ([8]; up to 100 mg/kg bw/day): No test-article related findings
